Experimental data: ChEMBL document CHEMBL1140219, “Activation of p16 gene silenced by DNA methylation in cancer cells by phosphoramidate derivatives of 2'-deoxyzebularine” (2008)
Activity calls are given as the source filed them. The calls are words filed in the database; no cut-off is given here.

Experiments:
CFPAC-1 [1] = assay: Induction of p16 gene expression in human Cf-Pac-1 cells at 100 uM after 8 days by real time PCR; format: functional, cell-based
How it was run: (§1)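 Cf-Pac-1 cells in IMDM/10% FCS were seeded 3×10^5/dish and treated continuously for 8 days from 24 hr after seeding. Medium and drug were refreshed every 2–3 days, with 100 μM thymidine, lower thymidine, or 100 μM uridine added. Total RNA (5 μg) was reverse transcribed with MMLV RT and random primers. p16 mRNA was measured by real-time RT-PCR and normalized to GAPDH.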

T-24 [2] = assay: Induction of p16 gene expression in human T24 cells at 10 uM after 8 days by real time PCR; format: functional, cell-based
How it was run: (§2)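 T24 or HCT15 cells were treated continuously for 8 days at 1, 10 or 100 μM, with or without 100 μM thymidine. Drug and medium were renewed every 2–3 days. T24 cells were grown in McCoy's 5A with 10% FCS. Total RNA (5 μg) was reverse transcribed with random primers. p16 mRNA was measured by real-time RT-PCR and normalized to GAPDH.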

CFPAC-1 [3] = assay: Induction of p16 gene expression in human Cf-Pac-1 cells at 1 uM after 8 days by real time PCR; format: functional, cell-based; how it was run: as §1
CFPAC-1 [4] = assay: Induction of p16 gene expression in human Cf-Pac-1 cells at 10 uM after 8 days by real time PCR; format: functional, cell-based; how it was run: as §1
T-24 [5] = assay: Induction of p16 gene expression in human T24 cells at 100 uM after 8 days by real time PCR; format: functional, cell-based; how it was run: as §2
CFPAC-1 [6] = assay: Induction of p16 gene expression in human Cf-Pac-1 cells after 8 days by real time PCR in presence of 1 to 2 mM thymidine; format: functional, cell-based
T-24 [7] = assay: Induction of p16 gene expression in human T24 cells at 1 uM after 8 days by real time PCR; format: functional, cell-based; how it was run: as §2
CFPAC-1 [8] = assay: Cytotoxicity against human Cf-Pac-1 cells assessed as increase in cell population doubling time at 10 uM after 8 days in presence of 100 uM thymidine; format: functional
How it was run: (§3)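 Cf-Pac-1 cells grown in IMDM with 10% heat-inactivated FCS at 37°C, 5% CO2. Seeded 3×10^5 cells/10cm dish and treated 24 hr later. Medium and drug were renewed every 2–3 days. Cells were counted by Coulter counter every 2–3 days, with two plates averaged. Population doublings = log(harvested/seeded)/log2. Result is % increase in doubling time over untreated cells.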

CFPAC-1 [9] = assay: Induction of p16 gene expression in human Cf-Pac-1 cells at 10 uM by real time PCR in presence of […]; format: functional, cell-based; how it was run: as §1
CFPAC-1 [10] = assay: Induction of hypomethylation at repeat sequence D4Z4 in human Cf-Pac-1 cells at 100 uM after 8 days by quantitative Ms-SNuPE in presence of 100 uM thymidine; format: functional, cell-based
How it was run: (§4)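 Cf-Pac-1 cells were treated with continuous redosing and received 100 μM thymidine. Genomic DNA (4 μg) was bisulfite-treated and then PCR-amplified: 94°C 3 min, then 40 cycles of 94°C/annealing/72°C, 45 s each. Annealing was 65°C for p16, 53°C for MAGEA1 and 58°C for D4Z4. Ms-SNuPE primer extension was 94°C 1 min, 50°C 30 s, 72°C 20 s.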

CFPAC-1 [11] = assay: Induction of hypomethylation at CPG-rich region of p16 in human Cf-Pac-1 cells at 100 uM after 8 days by quantitative Ms-SNuPE in presence of 100 uM thymidine; format: functional, cell-based; how it was run: as §4
T-24 [12] = assay: Induction of p16 gene expression in human T24 cells after 8 days by real time PCR in presence of […]; format: functional, cell-based; how it was run: as §2
CFPAC-1 [13] = assay: Cytotoxicity against human Cf-Pac-1 cells assessed as increase in cell population doubling time at 100 uM after 8 days in presence of 100 uM thymidine; format: functional; how it was run: as §3
CFPAC-1 [14] = assay: Induction of hypomethylation at CPG-poor promoter region of MAGEA1 gene in human Cf-Pac-1 cells at 100 uM after 8 days by quantitative Ms-SNuPE in presence of 100 uM thymidine; format: functional, cell-based; how it was run: as §4
CFPAC-1 [15] = assay: Induction of p16 gene expression in human Cf-Pac-1 cells at 100 uM by real time PCR in presence of […]; format: functional, cell-based; how it was run: as §1
HCT-15 = assay: Induction of p16 gene expression in human HCT15 cells at 100 uM after 8 days by real time PCR in presence of […] thymidine; format: functional, cell-based; how it was run: as §2
CFPAC-1 [16] = assay: Induction of hypomethylation at repeat sequence D4Z4 in human Cf-Pac-1 cells at 10 uM after 8 days by quantitative Ms-SNuPE in presence of 100 uM thymidine; format: functional, cell-based; how it was run: as §4
CFPAC-1 [17] = assay: Induction of hypomethylation at CPG-poor promoter region of MAGEA1 gene in human Cf-Pac-1 cells at 10 uM after 8 days by quantitative Ms-SNuPE in presence of 100 uM thymidine; format: functional, cell-based; how it was run: as §4
CFPAC-1 [18] = assay: Induction of hypomethylation at CPG-rich region of p16 in human Cf-Pac-1 cells at 10 uM after 8 days by quantitative Ms-SNuPE in presence of 100 uM thymidine; format: functional, cell-based; how it was run: as §4
CFPAC-1 [19] = assay: Cytotoxicity against human Cf-Pac-1 cells assessed as increase in cell population doubling time at 1 uM after 8 days in presence of 100 uM thymidine; format: functional; how it was run: as §3

| SMILES | Activity (CFPAC-1 [1]) | Activity (T-24 [2]) | Activity (CFPAC-1 [3]) | Activity (CFPAC-1 [4]) | Activity (T-24 [5]) | Activity (CFPAC-1 [6]) | Activity (T-24 [7]) | Activity (CFPAC-1 [8]) | Activity (CFPAC-1 [9]) | Activity (CFPAC-1 [10]) | Activity (CFPAC-1 [11]) | Activity (T-24 [12]) | Activity (CFPAC-1 [13]) | Activity (CFPAC-1 [14]) | Activity (CFPAC-1 [15]) | Activity (HCT-15) | Activity (CFPAC-1 [16]) | Activity (CFPAC-1 [17]) | Activity (CFPAC-1 [18]) | Activity (CFPAC-1 [19]) |
| --- | --- | --- | --- | --- | --- | --- | --- | --- | --- | --- | --- | --- | --- | --- | --- | --- | --- | --- | --- | --- |
| COC(=O)[C@H](C)NP(=O)(OC[C@H]1O[C@@H](n2cccnc2=O)C[C@@H]1O)Oc1ccccc1 (stereo partly specified) | inactive | inactive | inactive | inactive | inactive | inactive | inactive |  |  |  |  |  |  |  |  |  |  |  |  |  |
| CC(C)(NP(=O)(OC[C@H]1O[C@@H](n2cccnc2=O)C[C@@H]1O)Oc1cccc2ccccc12)C(=O)OCc1ccccc1 (stereo partly specified) | inactive | inactive | inactive | inactive | inactive | inactive | inactive | 36% | Active | Active | Active | inactive | 23% | Active | Active |  |  |  |  |  |
| CCOC(=O)[C@H](C)NP(=O)(OC[C@H]1O[C@@H](n2cccnc2=O)C[C@@H]1OP(=O)(N[C@@H](C)C(=O)OCC)Oc1ccc(Cl)cc1)Oc1ccc(Cl)cc1 (stereo partly specified) | inactive | inactive | inactive | inactive | inactive | inactive | inactive |  |  |  |  | inactive |  |  |  |  |  |  |  |  |
| Cc1cn([C@H]2C[C@H](O)[C@@H](CO)O2)c(=O)[nH]c1=O [DOXRIBTIMINE] |  |  |  |  |  |  |  |  |  |  |  |  | 0% |  |  |  |  |  |  |  |
| CCOC(=O)[C@H](C)NP(=O)(OC[C@H]1O[C@@H](n2cccnc2=O)C[C@@H]1O)Oc1ccc(Cl)cc1 (stereo partly specified) | inactive | inactive | inactive | inactive | inactive | inactive | inactive |  |  |  |  | inactive |  |  |  |  |  |  |  |  |
| COC(=O)[C@H](C)NP(=O)(OC[C@H]1O[C@@H](n2cccnc2=O)[C@@H](F)[C@@H]1O)Oc1ccccc1 (stereo partly specified) | inactive | inactive | inactive | inactive | inactive | inactive | inactive |  |  |  |  |  |  |  |  |  |  |  |  |  |
| CC(C)(NP(=O)(OC[C@H]1O[C@@H](n2cccnc2=O)C[C@@H]1O)Oc1ccccc1)C(=O)OCc1ccccc1 (stereo partly specified) | inactive | inactive | inactive | inactive | inactive | inactive | inactive |  |  |  |  | inactive |  |  |  |  |  |  |  |  |
| O=c1ncccn1[C@@H]1O[C@H](CO)[C@@H](O)[C@H]1O [ZEBULARINE] |  |  |  |  |  |  |  |  |  |  |  |  | 103% |  |  | Active |  |  |  |  |
| C[C@H](NP(=O)(OC[C@H]1O[C@@H](n2cccnc2=O)[C@@H](F)[C@@H]1O)Oc1ccccc1)C(=O)OCc1ccccc1 (stereo partly specified) | inactive | inactive | inactive | inactive | inactive | inactive | inactive |  |  |  |  |  |  |  |  |  |  |  |  |  |
| CC(C)(NP(=O)(OC[C@H]1O[C@@H](n2cccnc2=O)C[C@@H]1OP(=O)(NC(C)(C)C(=O)OCc1ccccc1)Oc1ccccc1)Oc1ccccc1)C(=O)OCc1ccccc1 (stereo partly specified) | inactive | inactive | inactive | inactive | inactive | inactive | inactive |  |  |  |  | inactive |  |  |  |  |  |  |  |  |
| C[C@H](NP(=O)(OC[C@H]1O[C@@H](n2cccnc2=O)C[C@@H]1O)Oc1ccccc1)C(=O)OCc1ccccc1 (stereo partly specified) | inactive | inactive | inactive | inactive | inactive | inactive | inactive |  |  |  |  |  |  |  |  |  |  |  |  |  |
| CCOC(=O)C(C)(C)NP(=O)(OC[C@H]1O[C@@H](n2cccnc2=O)C[C@@H]1OP(=O)(NC(C)(C)C(=O)OCC)Oc1cccc2ccccc12)Oc1cccc2ccccc12 (stereo partly specified) | inactive | inactive | inactive | inactive | inactive | inactive | inactive |  | Active |  |  | inactive | Active |  |  |  | Active | Active | Active |  |
| CCOC(=O)C(C)(C)NP(=O)(OC[C@H]1O[C@@H](n2cccnc2=O)C[C@@H]1O)Oc1cccc2ccccc12 (stereo partly specified) | inactive | inactive | inactive | inactive | inactive | inactive | inactive | 81% | Active | Active | Active | inactive |  | Active | Active |  |  |  |  | 58% |
